Data set [1] has as its system Plasma. As to the kind of experiment: Anticoagulant activity in citrated rabbit plasma assessed as drug concentration required to double plasma clotting time preincubated for 10 mins at 37 degC by coagulometry. The format is functional, Oryctolagus cuniculus. A digest of the protocol:
(§1)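 Test compound or DMSO added to citrated rabbit plasma (3.8% sodium citrate, 10:90 v/v) and preincubated 10 min at 37 °C. PT and aPTT clotting times measured on a coagulometer with commercial kits. Activity expressed as the concentration needed to double plasma clotting time (CT2, μM).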

The subject of data set [2] is Plasma. Briefly: Anticoagulant activity in citrated rabbit plasma assessed as activated partial thromboplastin time preincubated for 10 mins at 37 degC by coagulometry. Type of data set: functional, Oryctolagus cuniculus. The essentials:
as §1

Data set [3] is described as follows: AUC (0 to infinity) in Sprague-Dawley rat at 9 mg/kg, po. The format is ADME, organism-based. More on the design: time infinity, dose 9 mg/kg, route oral. The conditions noted are these: plasma. A digest of the protocol:
(§2)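 Male Sprague-Dawley rats, 200−220 g, four per group. Vehicle was 5% DMSO + 5% Tween-80 in 90% saline. The reference drug was given in 10% DMSO + 10% Tween-80 + 80% PEG400 (40% solution in saline). Serial retrobulbar vein samples were quantified by LC-MS. Parameters came from noncompartmental analysis of mean plasma concentrations.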

A short description of data set [4]: AUC (0 to infinity) in Sprague-Dawley rat at 4.5 mg/kg, iv. Type of data set: ADME, organism-based. More on the design: time infinity, dose 4.5 mg/kg, route intravenous. The following applies: plasma. The essentials: as §2
The nature of data set [5]: Plasma clearance in Sprague-Dawley rat at 4.5 mg/kg, iv. The format is ADME, organism-based. More on the design: dose 4.5 mg/kg, route intravenous. A digest of the protocol:
as §2

Data set [6] is described as follows: Oral bioavailability in Sprague-Dawley rat at 9 mg/kg. The format is ADME, organism-based. The following applies: in vivo. The essentials: as §2
The target of data set [7] is Coagulation factor X (Homo sapiens, UniProt P00742). Briefly: Inhibition of human factor 10a using N-Z-D-Arg-Gly-Arg-pNA, S-2765 chromogenic substrate.
Coagulation factor X, sequence (P00742 41-179 limits assumed): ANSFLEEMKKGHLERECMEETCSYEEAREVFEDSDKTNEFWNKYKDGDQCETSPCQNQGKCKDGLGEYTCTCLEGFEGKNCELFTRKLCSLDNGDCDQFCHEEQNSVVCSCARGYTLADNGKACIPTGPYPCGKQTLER
Coagulation factor X, sequence (P00742 235-488 limits assumed): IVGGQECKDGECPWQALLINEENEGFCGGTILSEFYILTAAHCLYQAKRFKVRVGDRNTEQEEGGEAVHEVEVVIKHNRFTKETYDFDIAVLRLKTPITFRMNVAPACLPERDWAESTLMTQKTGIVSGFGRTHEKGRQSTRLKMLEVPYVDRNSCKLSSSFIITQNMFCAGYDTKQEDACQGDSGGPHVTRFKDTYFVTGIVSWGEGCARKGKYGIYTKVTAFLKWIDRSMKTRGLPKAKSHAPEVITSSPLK
Data set [8] in a line: Cmax in Sprague-Dawley rat at 9 mg/kg, po. The format is ADME, organism-based. The conditions noted are these: in vivo. More on the design: dose 9 mg/kg, route oral. A digest of the protocol:
as §2

Data set [9] can be described thus: Tmax in Sprague-Dawley rat at 9 mg/kg, po. The format is ADME, organism-based. More on the design: dose 9 mg/kg, route oral. The following applies: in vivo. The essentials: as §2
Data set [10] can be described thus: Elimination half life in Sprague-Dawley rat at 9 mg/kg, po. The format is ADME, organism-based. More on the design: dose 9 mg/kg, route oral. The following applies: in vivo, read-out: beta t1/2 (converted). The essentials:
as §2

The nature of data set [11]: Elimination half life in Sprague-Dawley rat at 4.5 mg/kg, iv. The format is ADME, organism-based. The arrangement: dose 4.5 mg/kg, route intravenous. The following applies: in vivo, read-out: beta t1/2 (converted). A digest of the protocol: as §2
A short description of data set [12]: Volume of distribution at steady state in Sprague-Dawley rat at 4.5 mg/kg, iv. The format is ADME, organism-based. More on the design: dose 4.5 mg/kg, route intravenous. The conditions noted are these: in vivo, read-out: Vdss. The essentials: as §2
Data set [13] is described as follows: Cmax in Sprague-Dawley rat at 10 mg/kg, po. The following applies: in vivo. The arrangement: dose 10 mg/kg, route oral. The format is ADME, organism-based. The essentials: as §2
Data set [14] is described as follows: Tmax in Sprague-Dawley rat at 10 mg/kg, po. Type of data set: ADME, organism-based. The arrangement: dose 10 mg/kg, route oral. The conditions noted are these: in vivo. A digest of the protocol: as §2
A short description of data set [15]: Elimination half life in Sprague-Dawley rat at 10 mg/kg, po. The arrangement: dose 10 mg/kg, route oral. The format is ADME, organism-based. The conditions noted are these: in vivo, read-out: beta t1/2 (converted). A digest of the protocol:
as §2

Data set [16] in a line: Elimination half life in Sprague-Dawley rat at 3 mg/kg, iv. The format is ADME, organism-based. More on the design: dose 3 mg/kg, route intravenous. The conditions noted are these: in vivo, read-out: beta t1/2 (converted). A digest of the protocol:
as §2

A short description of data set [17]: AUC (0 to infinity) in Sprague-Dawley rat at 10 mg/kg, po. Type of data set: ADME, organism-based. The arrangement: time infinity, dose 10 mg/kg, route oral. The following applies: plasma. A digest of the protocol:
as §2

Data set [18] in a line: AUC (0 to infinity) in Sprague-Dawley rat at 3 mg/kg, iv. The format is ADME, organism-based. More on the design: time infinity, dose 3 mg/kg, route intravenous. The following applies: plasma. The essentials: as §2
A short description of data set [19]: Plasma clearance in Sprague-Dawley rat at 3 mg/kg, iv. Type of data set: ADME, organism-based. The arrangement: dose 3 mg/kg, route intravenous. The essentials: as §2
Data set [20] in a line: Volume of distribution at steady state in Sprague-Dawley rat at 3 mg/kg, iv. The format is ADME, organism-based. The arrangement: dose 3 mg/kg, route intravenous. The following applies: in vivo, read-out: Vdss. A digest of the protocol: as §2
The nature of data set [21]: Oral bioavailability in Sprague-Dawley rat at 10 mg/kg. The following applies: in vivo. Type of data set: ADME, organism-based. A digest of the protocol:
as §2

Data set [22] has as its target Prothrombin (Homo sapiens, UniProt P00734). As to the kind of experiment: Inhibition of human factor 2a using L-pyro-Glu-Pro-ArgpNA, S-2366 chromogenic substrate. The essentials: (§3)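 Human enzyme and inhibitor were premixed and preincubated, then the chromogenic substrate was added. Substrate levels: 300 μM S-2765 (FXa, trypsin); 200 μM S-2366 (FIIa); 2 mM S-2366 (FVIIa, FXIa). pNA release was monitored continuously at 405 nm for 20 min at 37 °C. IC50 was obtained by nonlinear regression.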

Data set [23] deals with T1, Coagulation factor VII (Homo sapiens, UniProt P08709).
T1 sequence (P08709 whole entry): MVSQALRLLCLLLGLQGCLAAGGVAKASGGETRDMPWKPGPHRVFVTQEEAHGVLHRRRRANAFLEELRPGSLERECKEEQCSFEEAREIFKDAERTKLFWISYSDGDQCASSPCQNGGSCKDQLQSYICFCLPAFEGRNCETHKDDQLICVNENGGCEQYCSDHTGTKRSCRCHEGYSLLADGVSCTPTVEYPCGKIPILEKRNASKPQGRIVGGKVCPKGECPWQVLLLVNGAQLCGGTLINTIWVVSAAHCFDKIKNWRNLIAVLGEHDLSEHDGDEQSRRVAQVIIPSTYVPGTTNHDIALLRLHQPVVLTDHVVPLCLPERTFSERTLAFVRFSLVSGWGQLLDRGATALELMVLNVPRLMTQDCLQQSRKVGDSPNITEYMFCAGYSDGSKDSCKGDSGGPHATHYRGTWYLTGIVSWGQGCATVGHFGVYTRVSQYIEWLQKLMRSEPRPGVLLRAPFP
Briefly: Inhibition of human factor 7a using S-2366 chromogenic substrate. A digest of the protocol:
as §3

Data set [24] has as its target Coagulation factor IX (Homo sapiens, UniProt P00740). Briefly: Inhibition of human factor 9a using CH3SO2-(D)CHG Gly-Arg-pNA, Biophen-CS51 chromogenic substrate.
Data set [25] concerns the target Trypsin (Homo sapiens, UniProt P07477+P07478+P35030). Briefly: Inhibition of human trypsin using N-Z-D-Arg-Gly-Arg-pNA, S-2765 chromogenic substrate. Type of data set: protein assay. A digest of the protocol: as §3
The target in data set [26] is Coagulation factor XI (Homo sapiens, UniProt P03951). As to the kind of experiment: Inhibition of human factor 11a using S-2366 chromogenic substrate. The essentials:
as §3

pIC50: −log10 of the molar value.

Experimental findings from ChEMBL document CHEMBL3351225, “Design, synthesis, and structure-activity and structure-pharmacokinetic relationship studies of novel [6,6,5] tricyclic fused oxazolidinones leading to the discovery of a potent, selective, and orally bioavailable FXa inhibitor” (J Med Chem, 2014) are described below.

Coagulation factor IX, sequence (P00740 47-191 limits assumed): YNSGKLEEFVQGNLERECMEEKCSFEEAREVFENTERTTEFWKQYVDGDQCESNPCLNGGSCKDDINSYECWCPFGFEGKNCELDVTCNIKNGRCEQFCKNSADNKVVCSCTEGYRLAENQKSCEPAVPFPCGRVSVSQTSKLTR
Coagulation factor IX, sequence (P00740 227-461 limits assumed): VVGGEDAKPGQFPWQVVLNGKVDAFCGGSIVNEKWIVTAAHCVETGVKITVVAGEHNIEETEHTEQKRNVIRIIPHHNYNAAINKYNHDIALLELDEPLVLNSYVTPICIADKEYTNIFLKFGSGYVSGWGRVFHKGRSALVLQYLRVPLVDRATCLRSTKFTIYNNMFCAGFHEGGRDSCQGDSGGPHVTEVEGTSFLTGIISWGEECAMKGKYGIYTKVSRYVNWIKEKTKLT
Coagulation factor XI, sequence (P03951 19-387 limits assumed): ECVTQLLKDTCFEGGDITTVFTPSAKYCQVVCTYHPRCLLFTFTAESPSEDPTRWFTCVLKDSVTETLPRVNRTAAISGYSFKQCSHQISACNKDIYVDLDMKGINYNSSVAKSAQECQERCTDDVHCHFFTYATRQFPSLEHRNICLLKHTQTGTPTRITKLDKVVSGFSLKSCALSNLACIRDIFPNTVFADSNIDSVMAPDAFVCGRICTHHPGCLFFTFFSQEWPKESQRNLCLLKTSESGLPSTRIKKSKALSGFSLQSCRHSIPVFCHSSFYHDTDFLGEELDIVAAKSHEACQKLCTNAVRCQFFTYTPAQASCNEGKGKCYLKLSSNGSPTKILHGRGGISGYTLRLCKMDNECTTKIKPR
Coagulation factor XI, sequence (P03951 388-625 limits assumed): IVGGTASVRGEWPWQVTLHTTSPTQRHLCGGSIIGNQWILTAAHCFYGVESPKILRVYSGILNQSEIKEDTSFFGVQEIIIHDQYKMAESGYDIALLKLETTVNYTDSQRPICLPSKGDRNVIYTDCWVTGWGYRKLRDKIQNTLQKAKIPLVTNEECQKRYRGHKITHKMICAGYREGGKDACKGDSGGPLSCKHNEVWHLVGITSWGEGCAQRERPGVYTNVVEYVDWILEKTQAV

One may read the AUC(0-inf) as total exposure, with the tail of the curve extrapolated. One may read the clearance as the rate of elimination divided by the concentration. High values mean efficient removal, low ones inefficient removal. As a reminder, the bioavailability is the share of a dose that reaches the circulation, judged against a reference dose that is usually intravenous. A lower bioavailability goes with poor availability. In the case of `O=C(NC[C@@H]1OC(=O)N2c3ccc(N4CCCCC4=O)cc3OC[C@@H]12)c1ccc(Cl)s1`, the Activity in [1] came out at 0.42 µM. For the same molecule, the 2aPTT in data set [2] turned out to be 1.63 µM. Besides, the values for the AUC(0-inf) in data set [3] and in data set [4] were 28.5 µg·h/mL and 33.6 µg·h/mL, respectively. For the same molecule, in data set [5], the clearance is 0.137 L/h/kg. In addition, in data set [6], the bioavailability was 42%.
What is called pIC50 is −log10 of the IC50, conventionally taken in molar units. Read a low pIC50 as a large IC50. For orientation: Cmax means the maximum level reached in the sampled fluid or tissue. The term Tmax denotes the time at which the peak concentration occurs. Consider `CS(=O)(=O)c1ccccc1-c1ccc2c(c1)OC[C@H]1[C@H](CNC(=O)c3ccc(Cl)s3)OC(=O)N21`, for which the pIC50 in [7] was 7.42. Moreover, in data set [1], the Activity was 5.88 µM. The 2aPTT in data set [2] turned out to be 4.65 µM. This molecule came in with a Cmax in data set [8] of 6.76 µg/mL. The Tmax in data set [9] was found to be 1 h. In addition, the figures for the half-life in data set [10] and in [11] were 1.43 h and 0.88 h, respectively. In addition, the area under the curve AUC(0-inf) in [3] was 24.5 µg·h/mL; in [4], 43.9 µg·h/mL. Besides, in data set [5], the clearance was 0.103 L/h/kg. Further, the Vd in data set [12] came out at 0.169 L/kg. Also, the bioavailability in [6] is 27.3%.
In data set [7], `NS(=O)(=O)c1ccccc1-c1ccc2c(c1)OC[C@H]1[C@H](CNC(=O)c3ccc(Cl)s3)OC(=O)N21` had a pIC50 of 7.22. In addition, in data set [1], the Activity was found to be 4.58 µM. In addition, in data set [2], the 2aPTT is 4.86 µM. In addition, the Cmax in data set [13] stood at 3.63 µg/mL. Besides, the Tmax in data set [14] came to 1 h. Also, the half-life in data set [15] was 1.65 h; in data set [16], 1.38 h. Besides, the AUC(0-inf) in data set [17] was found to be 12.3 µg·h/mL; in data set [18] it was 12.2 µg·h/mL. In data set [19], the clearance was 0.253 L/h/kg. The Vd in [20] is 0.35 L/kg. Moreover, the bioavailability in data set [21] turned out to be 29%.
Usually IC50 stands for the concentration that gives 50% inhibition. Turning to `O=C(NC[C@@H]1OC(=O)N2c3ccc(N4CCOCC4=O)cc3SC[C@@H]12)c1ccc(Cl)s1`, the pIC50 is less than 4.00 in [22]; 8.60 in [7]; less than 4.00 in [23]; less than 4.00 in data set [24]; less than 4.00 in [26]. In data set [25], this molecule had an IC50 greater than 100 µM. Besides, in [1], the Activity came to 0.58 µM. For the same molecule, in [2], the 2aPTT worked out at 0.33 µM. In addition, the highest level in data set [13] (Cmax) was 0.167 µg/mL. Also, in [14], the time to peak (Tmax) worked out at 4 h. The results for the half-life in data set [15] and in [16] were 3.15 h and 0.89 h, respectively. Moreover, the AUC(0-inf) was 1.48 µg·h/mL in data set [17] and 5.7 µg·h/mL in data set [18]. Further, the clearance in data set [19] is 0.529 L/h/kg. Also, the Vd in data set [20] was determined as 0.574 L/kg. The bioavailability in [21] turned out to be 7.4%.
